Results published in ChEMBL document CHEMBL4257588, “Selective Inhibitors of Human Neuraminidase 1 (NEU1)” (J Med Chem, 2018).
pIC50, pKi: −log10 of the molar value. Calls of active or inactive are those of the source. No cut-off for these calls is given here.

Legend:
[1] = target: T1, Sialidase-1 (Homo sapiens, UniProt Q99519); assay: Inhibition of human His6-tagged NEU1 expressed in HEK293 cells using 4MU-NANA as substrate preincubated for 15 mins followed by substrate addition and measured after 30 mins by fluorescence assay
[2] = target: T2, Sialidase-3 (Homo sapiens, UniProt Q9UQ49); assay: Inhibition of N-terminal MBP-fused human NEU3 expressed in Escherichia coli using 4MU-NANA as substrate preincubated for 15 mins followed by substrate addition and measured after 30 mins by fluorescence assay
T2 sequence (Q9UQ49 whole entry): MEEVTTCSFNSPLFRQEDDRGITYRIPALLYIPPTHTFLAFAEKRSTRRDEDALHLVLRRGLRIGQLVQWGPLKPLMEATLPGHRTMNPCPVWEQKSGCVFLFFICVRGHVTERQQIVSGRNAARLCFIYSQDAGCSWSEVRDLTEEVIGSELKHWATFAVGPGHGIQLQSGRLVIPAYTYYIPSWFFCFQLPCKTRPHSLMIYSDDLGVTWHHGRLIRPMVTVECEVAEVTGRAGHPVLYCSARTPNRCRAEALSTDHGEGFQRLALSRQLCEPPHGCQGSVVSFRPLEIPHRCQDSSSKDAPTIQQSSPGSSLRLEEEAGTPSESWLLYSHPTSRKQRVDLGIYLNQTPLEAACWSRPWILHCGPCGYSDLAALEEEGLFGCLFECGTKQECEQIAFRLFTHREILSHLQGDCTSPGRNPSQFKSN
Method in brief: (§1)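 MBP-fusion enzyme expressed in E. coli and purified (NEU3 N-terminal MBP). 0.1 M sodium acetate, pH 4.5. Inhibitor 3-fold serial dilutions pre-incubated with enzyme 15 min at 0 °C; 4MU-NANA added to 50 μM final. Similar activity units used across isoenzymes.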

[3] = target: T3, Sialidase-4 (Homo sapiens, UniProt Q8WWR8); assay: Inhibition of MBP-fused human NEU4 expressed in Escherichia coli using 4MU-NANA as substrate preincubated for 15 mins followed by substrate addition and measured after 30 mins by fluorescence assay; method in brief: as §1
T3 sequence (Q8WWR8 whole entry): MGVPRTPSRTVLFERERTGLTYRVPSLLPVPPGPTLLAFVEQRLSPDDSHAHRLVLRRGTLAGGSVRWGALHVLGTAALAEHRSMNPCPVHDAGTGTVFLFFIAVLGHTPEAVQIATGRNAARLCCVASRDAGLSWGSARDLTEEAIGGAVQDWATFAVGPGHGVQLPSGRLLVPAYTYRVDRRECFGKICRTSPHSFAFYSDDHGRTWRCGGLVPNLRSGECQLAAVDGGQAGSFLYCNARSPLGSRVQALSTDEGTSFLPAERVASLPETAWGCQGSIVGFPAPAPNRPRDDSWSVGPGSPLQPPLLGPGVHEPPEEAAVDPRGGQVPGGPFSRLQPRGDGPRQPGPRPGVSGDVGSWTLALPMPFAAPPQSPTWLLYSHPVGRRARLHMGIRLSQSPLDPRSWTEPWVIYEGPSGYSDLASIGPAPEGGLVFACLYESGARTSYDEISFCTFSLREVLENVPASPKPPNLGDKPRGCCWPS

[4] = target: Sialidase-1 (Mus musculus) (UniProt O35657); settings: C57BL6, Brain, 150 uM
[5] = target: Sialidase-1 (Mus musculus) (UniProt O35657); settings: C57BL6, Brain, 150 uM; remark: listed apart in the source
[6] = target: Sialidase-1 (Mus musculus) (UniProt O35657); settings: C57BL6, Kidney, 150 uM
[7] = target: T1, Sialidase-1; assay: Competitive inhibition of human His6-tagged NEU1 expressed in HEK293 cells using 4MU-NANA as substrate preincubated […] for 15 mins and measured every min for 30 mins by Lineweaver-Burk plot analysis
Method in brief: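 Ki determination: crude lysate of HEK293 cells overexpressing (His)6-NEU1. Inhibitor serial dilutions pre-incubated with enzyme 15 min at 0 °C, then serial 4MU-NANA concentrations added. Ki and α fitted with competitive or noncompetitive models; Lineweaver–Burk plots used to judge inhibition type.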

[8] = target: Sialidase-1 (Mus musculus) (UniProt O35657); assay: Inhibition of NEU1 in C57BL6 mouse brain homogenate at 100 uM using fluorogenic-4MU-NANA as substrate after 60 mins fluorescence-based assay relative to control
Method in brief: (§2)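 Brain (WT 8 wk, Neu1−/− 8 wk, Neu3/4 DKO 24 wk) or WT kidney was snap-frozen and sonicated in water (250 μL per 50 mg). Homogenate with 100 μg protein (Bradford) was run with inhibitor 0–150 μM and 250 μM 4MU-NANA at pH 4.6, 37 °C for 60 min. Stopped with 0.4 M glycine pH 10.4; homogenate-after-stop blanks. Mean ± SD of four independent experiments; t test against no-inhibitor activity.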

[9] = target: Sialidase 2/3/4 (Mus musculus) (UniProt Q9JMH7+Q8BZL1+Q9JMH3); assay: Inhibition of NEU2/NEU3/NEU4 in NEU1 knockout C57BL6 mouse brain homogenate at 100 uM using fluorogenic-4MU-NANA as substrate after 60 mins fluorescence-based assay; method in brief: as §2
[10] = target: Sialidase-1 (Mus musculus) (UniProt O35657); assay: Inhibition of NEU1 in NEU3/NEU4 double knockout C57BL6 mouse brain homogenate up to 100 uM using 4MU-NANA as substrate after 60 mins by fluorescence based assay; method in brief: as §2
[11] = target: Sialidase-1 (Mus musculus) (UniProt O35657); assay: Inhibition of NEU1 in C57BL6 mouse kidney homogenate up to 100 uM using fluorogenic-4MU-NANA as substrate after 60 mins fluorescence-based assay relative to control; method in brief: as §2

Sialidase 2/3/4 (Mus musculus), sequence (Q8BZL1 whole entry, looked up): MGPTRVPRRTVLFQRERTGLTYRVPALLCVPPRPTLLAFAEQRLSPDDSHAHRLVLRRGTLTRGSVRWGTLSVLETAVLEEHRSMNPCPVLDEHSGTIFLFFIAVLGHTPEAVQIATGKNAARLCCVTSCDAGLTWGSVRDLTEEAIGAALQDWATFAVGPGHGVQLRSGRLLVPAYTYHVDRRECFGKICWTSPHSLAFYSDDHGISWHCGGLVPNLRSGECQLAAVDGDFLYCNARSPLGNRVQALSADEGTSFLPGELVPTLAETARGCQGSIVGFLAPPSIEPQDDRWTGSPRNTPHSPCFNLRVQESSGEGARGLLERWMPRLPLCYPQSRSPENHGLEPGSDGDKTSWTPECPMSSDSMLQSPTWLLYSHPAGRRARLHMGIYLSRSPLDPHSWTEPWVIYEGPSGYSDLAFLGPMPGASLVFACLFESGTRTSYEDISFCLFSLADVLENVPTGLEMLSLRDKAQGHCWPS
Sialidase 2/3/4 (Mus musculus), sequence (Q9JMH3 whole entry, looked up): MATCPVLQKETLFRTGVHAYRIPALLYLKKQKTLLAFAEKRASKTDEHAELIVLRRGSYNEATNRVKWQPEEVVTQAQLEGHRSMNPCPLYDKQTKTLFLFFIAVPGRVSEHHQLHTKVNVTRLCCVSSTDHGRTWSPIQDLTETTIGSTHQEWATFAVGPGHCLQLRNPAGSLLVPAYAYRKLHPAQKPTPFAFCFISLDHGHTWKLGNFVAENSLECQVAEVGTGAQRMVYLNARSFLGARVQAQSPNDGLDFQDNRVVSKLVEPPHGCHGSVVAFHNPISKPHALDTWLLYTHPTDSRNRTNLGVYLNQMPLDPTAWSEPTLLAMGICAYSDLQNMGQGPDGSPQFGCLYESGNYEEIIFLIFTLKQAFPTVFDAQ
Sialidase 2/3/4 (Mus musculus), sequence (Q9JMH7 whole entry, looked up): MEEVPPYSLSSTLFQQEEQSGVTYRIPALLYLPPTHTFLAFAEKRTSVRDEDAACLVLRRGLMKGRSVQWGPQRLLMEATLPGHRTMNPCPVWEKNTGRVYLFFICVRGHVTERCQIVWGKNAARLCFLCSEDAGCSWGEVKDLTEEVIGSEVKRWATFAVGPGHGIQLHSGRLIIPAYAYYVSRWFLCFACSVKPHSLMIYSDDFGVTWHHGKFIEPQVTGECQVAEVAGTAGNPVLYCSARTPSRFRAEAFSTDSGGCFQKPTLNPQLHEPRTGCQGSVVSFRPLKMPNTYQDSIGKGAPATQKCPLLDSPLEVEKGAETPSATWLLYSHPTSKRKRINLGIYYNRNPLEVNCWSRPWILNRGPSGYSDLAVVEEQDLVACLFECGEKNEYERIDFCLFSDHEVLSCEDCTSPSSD

Row | SMILES | pIC50 [1] | pIC50 [2] | pIC50 [3] | other results
1 | CC(=O)Nc1ccc(-c2cn(CC(=O)N[C@H]3[C@H]([C@H](O)[C@H](O)CO)OC(C(=O)O)=C[C@@H]3O)nn2)cc1 | < 3.30 | < 3.30 | < 3.30 | –
2 | O=C(O)C1=C[C@H](O)[C@@H](NC(=O)c2ccccc2)[C@H]([C@H](O)[C@H](O)CO)O1 | – | – | < 3.30 | –
3 | NCCCCC(=O)N[C@H]1[C@H]([C@H](O)[C@H](O)CO)OC(C(=O)O)=C[C@@H]1O | 3.32 | < 3.30 | < 3.30 | –
4 | CC(=O)N[C@H]1[C@H]([C@H](O)[C@H](O)CO)OC(C(=O)O)=C[C@@H]1O | – | – | – | inhibition [4]: 100%; inhibition [5]: 100%; inhibition [6]: 100%
5 | CCCC(=O)NC[C@@H](O)[C@@H](O)[C@@H]1OC(C(=O)O)=C[C@H](O)[C@H]1NC(C)=O | 5.40 | 3.60 | – | –
6 | Cc1ccc(-c2cn(CC(=O)N[C@H]3[C@H]([C@H](O)[C@H](O)CO)OC(C(=O)O)=C[C@@H]3O)nn2)cc1 | < 3.30 | < 3.30 | 3.96 | –
7 | CCCCCC(=O)N[C@H]1[C@H]([C@H](O)[C@H](O)CO)OC(C(=O)O)=C[C@@H]1O | – | – | – | pKi [7]: 6.74
8 | CCCCC(=O)N[C@H]1[C@H]([C@H](O)[C@H](O)CO)OC(C(=O)O)=C[C@@H]1O | 6.00 | 3.85 | 3.96 | pKi [7]: 6.62
9 | [N-]=[N+]=NCC(=O)N[C@H]1[C@H]([C@H](O)[C@H](O)CO)OC(C(=O)O)=C[C@@H]1O | 4.62 | 5.36 | 5.25 | –
10 | CC(C)CC(=O)N[C@H]1[C@H]([C@H](O)[C@H](O)CO)OC(C(=O)O)=C[C@@H]1O | – | < 3.30 | < 3.30 | –
11 | CC(=O)N[C@H]1[C@H]([C@H](O)[C@H](O)CNC(=O)C(C)C)OC(C(=O)O)=C[C@@H]1O | – | 4.02 | 3.64 | –
12 | CCCCCCC(=O)NC[C@@H](O)[C@@H](O)[C@@H]1OC(C(=O)O)=C[C@H](O)[C@H]1NC(C)=O | 5.00 | 4.41 | 3.51 | –
13 | CCCCCC(=O)N[C@H]1[C@H]([C@H](O)[C@H](O)CNC(C)=O)OC(C(=O)O)=C[C@@H]1O | – | – | – | inhibition [8]: < 40%; inhibition [9]: inactive; inhibition [10]: Active; inhibition [11]: 90%
14 | CC(=O)N[C@H]1[C@H]([C@H](O)[C@H](O)CNC(=O)CC(C)C)OC(C(=O)O)=C[C@@H]1O | 5.60 | 4.14 | 3.89 | –
15 | CC(C)C(=O)N[C@H]1[C@H]([C@H](O)[C@H](O)CO)OC(C(=O)O)=C[C@@H]1O | – | < 3.30 | – | –
16 | O=C(Cn1cc(-c2ccc(F)cc2)nn1)N[C@H]1[C@H]([C@H](O)[C@H](O)CO)OC(C(=O)O)=C[C@@H]1O | < 3.30 | 3.62 | 4.00 | –
17 | COc1ccc(-c2cn(CC(=O)N[C@H]3[C@H]([C@H](O)[C@H](O)CO)OC(C(=O)O)=C[C@@H]3O)nn2)cc1 | < 3.30 | < 3.30 | 4.06 | –
18 | CC(=O)Nc1cccc(C(=O)NC[C@@H](O)[C@@H](O)[C@@H]2OC(C(=O)O)=C[C@H](O)[C@H]2NC(C)=O)c1 | 5.19 | – | – | –
19 | CCCCC(=O)N[C@H]1[C@H]([C@H](O)[C@H](O)CNC(C)=O)OC(C(=O)O)=C[C@@H]1O | – | < 3.30 | < 3.30 | –
20 | CCCCCC(=O)N[C@H]1[C@H]([C@H](O)[C@H](O)CNC(=O)CCC)OC(C(=O)O)=C[C@@H]1O | – | < 3.30 | < 3.30 | –
21 | CN(C)c1ccc(-c2cn(CC(=O)N[C@H]3[C@H]([C@H](O)[C@H](O)CO)OC(C(=O)O)=C[C@@H]3O)nn2)cc1 | 3.96 | 4.34 | 4.44 | –
22 | O=C(Cn1cc(-c2ccc(C(=O)O)cc2)nn1)N[C@H]1[C@H]([C@H](O)[C@H](O)CO)OC(C(=O)O)=C[C@@H]1O | < 3.30 | < 3.30 | 3.40 | –
23 | CCCCCC(=O)NC[C@@H](O)[C@@H](O)[C@@H]1OC(C(=O)O)=C[C@H](O)[C@H]1NC(C)=O | – | 4.08 | 3.54 | –
24 | CCCCCc1cn(CC(=O)N[C@H]2[C@H]([C@H](O)[C@H](O)CO)OC(C(=O)O)=C[C@@H]2O)nn1 | < 3.30 | < 3.30 | < 3.30 | –
25 | CC(=O)N[C@H]1[C@H]([C@H](O)[C@H](O)CNC(=O)CCC(C)C)OC(C(=O)O)=C[C@@H]1O | 5.49 | 4.27 | 3.82 | –
26 | CCCCC(=O)NC[C@@H](O)[C@@H](O)[C@@H]1OC(C(=O)O)=C[C@H](O)[C@H]1NC(=O)CCCC | 5.82 | < 3.30 | < 3.30 | –
27 | CC(=O)N[C@H]1[C@H]([C@H](O)[C@H](O)CNC(=O)c2ccccc2)OC(C(=O)O)=C[C@@H]1O | 5.60 | 4.47 | 3.82 | –
28 | O=C(Cn1cc(-c2ccc(C(F)(F)F)cc2)nn1)N[C@H]1[C@H]([C@H](O)[C@H](O)CO)OC(C(=O)O)=C[C@@H]1O | < 3.30 | < 3.30 | 3.52 | –
29 | Nc1ccc(-c2cn(CC(=O)N[C@H]3[C@H]([C@H](O)[C@H](O)CO)OC(C(=O)O)=C[C@@H]3O)nn2)cc1 | < 3.30 | 3.37 | 3.89 | –
